Measurements as given in ChEMBL document CHEMBL1629492 (Eur J Med Chem, 2010).

Tests used:
[1] = target: T1, Alpha-1B adrenergic receptor (Homo sapiens, UniProt P35368); assay: Displacement of [3H]prazosin from human Alpha-1B adrenoceptor expressed in CHO cells; format: cell-based
T1 sequence (P35368 whole entry): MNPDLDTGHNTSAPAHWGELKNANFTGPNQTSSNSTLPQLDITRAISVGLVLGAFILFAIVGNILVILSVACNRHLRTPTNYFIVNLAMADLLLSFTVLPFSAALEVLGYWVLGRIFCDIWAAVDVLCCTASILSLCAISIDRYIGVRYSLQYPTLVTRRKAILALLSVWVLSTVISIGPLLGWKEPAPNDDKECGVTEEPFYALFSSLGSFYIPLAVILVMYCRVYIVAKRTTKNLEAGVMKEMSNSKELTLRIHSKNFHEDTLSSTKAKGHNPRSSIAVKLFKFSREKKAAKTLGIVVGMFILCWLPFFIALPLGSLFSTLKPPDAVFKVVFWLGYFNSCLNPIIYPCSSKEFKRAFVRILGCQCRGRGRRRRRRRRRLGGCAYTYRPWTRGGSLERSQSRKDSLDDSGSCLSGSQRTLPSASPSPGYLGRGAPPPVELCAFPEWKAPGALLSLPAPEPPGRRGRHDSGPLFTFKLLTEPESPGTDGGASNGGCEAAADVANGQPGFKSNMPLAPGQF
Procedure, shortened: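 Membranes ([…], as printed) from CHO cells stably expressing the cloned human α1b subtype were incubated with 0.1–0.4 nM [³H]prazosin and competitor (1 pM up to the top concentration) in 50 mM Tris-HCl, pH 7.4, for 30 min at 25 °C. Non-specific binding was defined with phentolamine, and incubations ended by filtration. Ki was derived from IC50 by Cheng–Prusoff. Reported as pKi from 2–3 triplicate experiments.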

Rattus norvegicus [2] = species on record: Rattus norvegicus; assay: Selectivity ratio of Ki for alpha1A adrenoceptor in Wistar rat vas deferens to EC50 for Alpha-1D adrenoceptor in Wistar rat thoracic aorta; format: tissue-based
[3] = target: T2, Alpha-1A adrenergic receptor (Rattus norvegicus, UniProt P43140); assay: Antagonist activity at alpha1A adrenoceptor in Wistar rat vas deferens assessed as noradrenaline induced contractions after 30 mins; format: functional, tissue-based; details: read-out: pA2 (converted)
T2 sequence (P43140 whole entry): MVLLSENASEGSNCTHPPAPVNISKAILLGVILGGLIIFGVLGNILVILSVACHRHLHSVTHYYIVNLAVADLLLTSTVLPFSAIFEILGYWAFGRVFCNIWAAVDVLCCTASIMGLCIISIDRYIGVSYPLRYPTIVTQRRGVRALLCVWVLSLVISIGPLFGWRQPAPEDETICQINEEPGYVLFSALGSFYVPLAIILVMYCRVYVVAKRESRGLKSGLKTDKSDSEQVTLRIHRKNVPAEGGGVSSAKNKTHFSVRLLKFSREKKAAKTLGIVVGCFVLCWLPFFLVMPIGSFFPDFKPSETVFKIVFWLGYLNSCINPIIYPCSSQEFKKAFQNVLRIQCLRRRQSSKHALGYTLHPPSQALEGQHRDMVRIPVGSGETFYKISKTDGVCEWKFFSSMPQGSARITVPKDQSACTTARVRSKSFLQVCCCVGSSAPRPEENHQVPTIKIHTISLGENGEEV
Procedure, shortened: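 Prostatic portions (2 cm) of vas deferens from male Wistar rats (275–300 g) were held under 0.35 g tension in Tyrode solution at 37 °C with cocaine present. Tissues were equilibrated 45 min, primed twice with noradrenaline, then given a cumulative isotonic noradrenaline curve.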

Rattus norvegicus [4] = species on record: Rattus norvegicus; assay: Selectivity ratio of Ki for alpha1A adrenoceptor in Wistar rat vas deferens to Ki for Alpha-1D adrenoceptor in Wistar rat thoracic aorta; format: tissue-based
[5] = Selectivity ratio of Ki for human alpha1A adrenoceptor to Ki for human Alpha-1B adrenoceptor
Procedure, shortened: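 Subtype selectivity is the antilog of the difference between pKi values, from [³H]prazosin displacement (0.1–0.4 nM, 30 min, 25 °C, pH 7.4) at cloned human α1a, α1b and α1d receptors in CHO membranes. Ki values came from IC50 via Cheng–Prusoff.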

Rattus norvegicus [6] = species on record: Rattus norvegicus; assay: Selectivity ratio of Ki for alpha1A adrenoceptor in Wistar rat vas deferens to Ki for Alpha-1B adrenoceptor in Wistar rat spleen; format: tissue-based
Rattus norvegicus [7] = species on record: Rattus norvegicus; assay: Selectivity ratio of EC50 for alpha1A adrenoceptor in Wistar rat vas deferens to EC50 for Alpha-1D adrenoceptor in Wistar rat thoracic aorta; format: tissue-based
Rattus norvegicus [8] = species on record: Rattus norvegicus; assay: Selectivity ratio of EC50 for alpha1D adrenoceptor in Wistar rat thoracic aorta to Ki for Alpha-1B adrenoceptor in Wistar rat spleen; format: tissue-based
[9] = target: T3, Alpha-1B adrenergic receptor (Rattus norvegicus) (UniProt P15823); assay: Antagonist activity at Alpha-1B adrenoceptor in Wistar rat spleen assessed as phenylephrine induced contractions after 30 mins; format: functional, tissue-based
T3 sequence (whole entry): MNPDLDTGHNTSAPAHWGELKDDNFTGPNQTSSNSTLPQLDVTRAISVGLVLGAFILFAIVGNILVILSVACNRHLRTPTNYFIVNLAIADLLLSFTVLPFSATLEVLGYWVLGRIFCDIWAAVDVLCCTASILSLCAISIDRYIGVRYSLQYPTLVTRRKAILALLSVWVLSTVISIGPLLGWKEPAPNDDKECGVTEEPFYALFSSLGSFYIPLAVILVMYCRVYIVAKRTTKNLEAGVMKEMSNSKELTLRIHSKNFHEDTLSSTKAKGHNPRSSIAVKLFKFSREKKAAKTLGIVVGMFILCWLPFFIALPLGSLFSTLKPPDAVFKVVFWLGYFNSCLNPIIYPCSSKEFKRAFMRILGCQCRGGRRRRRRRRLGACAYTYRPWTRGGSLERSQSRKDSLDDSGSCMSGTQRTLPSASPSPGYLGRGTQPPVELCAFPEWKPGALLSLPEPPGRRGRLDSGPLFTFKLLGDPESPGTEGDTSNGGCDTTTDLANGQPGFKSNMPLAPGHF
Procedure, shortened: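 Spleen strips from male Wistar rats (275–300 g) were set up in a 20 mL bath of physiological salt solution (pH 7.4, 37 °C, 95% O2/5% CO2) under 1 g tension and equilibrated 2 h. Two cumulative phenylephrine curves were run, each followed by 30 min washing, then 30 min incubation with vehicle or antagonist before a third curve. Values are Schild pA2, or pKB where slopes were nonparallel; 4–6 experiments.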

Row | Compound | Ki [1] [µM] | Selectivity ratio (Rattus norvegicus [2]) | Kb [3] [µM] | Selectivity ratio (Rattus norvegicus [4]) | Ki ratio [5] | Selectivity ratio (Rattus norvegicus [6]) | Selectivity ratio (Rattus norvegicus [7]) | Selectivity ratio (Rattus norvegicus [8]) | pKb [9]
1 | COc1ccc(C[C@@H](C)NCCOc2ccccc2OCC(F)(F)F)cc1S(N)(=O)=O | 0.0055 | 4 | 0.000263 | 4 | 9 | 4 | 4 | 1 | 
2 | COc1ccc(C[C@@H](C)NCCOc2ccccc2OC(C)C)cc1S(N)(=O)=O | 0.00191 | 2 |  | 2 | 5 | 7 | 2 | 3 | 8.81
3 | COc1ccc(C[C@@H](C)NC[C@@H]2Oc3ccccc3O[C@@H]2C)cc1S(N)(=O)=O | 0.0316 | 1 | 0.0162 | 1 | 3 | 1 | 1 | 0.8 | 7.76
4 | COc1ccc(C[C@@H](C)NCCOc2ccccc2OCc2ccccc2)cc1S(N)(=O)=O | 0.00209 | 3 |  | 3 | 6 | 12 | 3 | 4 | 8.57
5 | COc1ccc(C[C@@H](C)NC[C@H]2Oc3ccccc3O[C@H]2C)cc1S(N)(=O)=O | 0.0676 | 2 | 0.0302 | 2 | 4 | 1 | 2 | 0.5 | 
